Assay outcomes deposited in PubChem by The Scripps Research Institute Molecular Screening Center.
CHO-K1 Ca antag: nonselective inhibitor or artifact in parental CHO-K1 cells. ATP-induced calcium, Fluo-8 fluorescence. inhibition, % at 3 µM. 0.6% of 360,000 active;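 active = inhibition above a per-plate cutoff, the plate's mean sample inhibition plus 3 SD, cut at about 24% in these data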
OX1R antag-1: blocks the human orexin 1 receptor; 1.8% of 330,000 active; OX1R-expressing cells, FRET antagonist read-out; inhibition, % at 6.6 µM; O43613; in the data active = inhibition mostly above about 38%, no sharp cut-off; inactive = mostly below about 40%
Target sequence (O43613 whole entry, looked up): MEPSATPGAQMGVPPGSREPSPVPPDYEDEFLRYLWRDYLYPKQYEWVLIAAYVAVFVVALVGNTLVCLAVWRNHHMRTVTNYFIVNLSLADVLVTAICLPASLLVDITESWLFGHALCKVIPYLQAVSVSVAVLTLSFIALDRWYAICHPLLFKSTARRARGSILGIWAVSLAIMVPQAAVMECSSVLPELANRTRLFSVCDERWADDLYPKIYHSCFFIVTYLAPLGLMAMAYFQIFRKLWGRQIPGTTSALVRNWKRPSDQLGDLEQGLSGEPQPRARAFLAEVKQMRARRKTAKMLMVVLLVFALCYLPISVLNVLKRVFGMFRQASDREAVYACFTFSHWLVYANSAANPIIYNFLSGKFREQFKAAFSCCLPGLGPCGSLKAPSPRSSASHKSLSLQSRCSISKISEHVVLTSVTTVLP
CHO-K1 Ca ag: M1 agonist counterscreen hit in parental CHO-K1 cells; 0.48% of 360,000 active; activation, % at 3 µM; Fluo-8 calcium fluorescence; scaled to maximal ATP response, vehicle zero; in the data active = activation above about 15%;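 also: untransfected CHO-K1 host cells lacking M1 receptor as counterscreen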
CHO parental Ca: counter-screen for OX1R antagonists: effect in parental CHO cells; parental CHO-K1, ATP-induced calcium, Fluo-8 fluorescence; inhibition, % at 5.6 µM; 0.63% of 330,000 active; AID 463079;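 active = inhibition above that plate's mean sample inhibition plus 3 SD, cut at about 26% in these data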
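Material: Parental CHO cells | Reagent: ATP | Compound dosing: Single nominal dose of 5.6 µM per compound | Detection: Intracellular calcium via Fluo-8 no-wash fluorescent dye | Read-out: % inhibition of ATP-induced calcium mobilization | Benchmarks: Low control ATP plus DMSO, high control DMSO only | Replicates: Singlicate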
OX1R antag-2: antagonists of human orexin 1 receptor; 0.43% of 330,000 active; O43613; inhibition, % at 5 µM; CHO/OX1R cells, Fluo-8 calcium fluorescence, orexin A;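 active = inhibition above its plate's threshold, mean inhibition of all tested compounds on the plate plus 3 SD, cut at about 37% in these data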
CHO-K1 Ca PAM: M1 PAM counterscreen hit in parental CHO-K1 cells | ATP EC20, Fluo-8 calcium fluorescence; 0% at ATP EC20, 100% at ATP max | activation, % at 3 µM | 0.02% of 360,000 active | AID 602247;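 active = activation above the run cutoff, the mean activation of all test compounds plus 3 SD, cut at about 40% in these data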;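 also: peak over basal fluorescence ratio in a 140 s read after ATP addition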
Hits are given with their value; – = inactive; · = no result given; ! = not active in a repeat. Rows were chosen to be rich in hits. Some 2.9% of all compounds tested hit in one or more screens of this group.

SMILES	CHO-K1 Ca antag	OX1R antag-1	CHO-K1 Ca ag	CHO parental Ca	OX1R antag-2	CHO-K1 Ca PAM
O=C(CSc1nnc(-c2c[nH]c3ccccc23)o1)N(Cc1ccccc1)c1ccc(F)cc1	–	51.6	–	–	–	–
CC1CCCCC12NC(=O)N(CC(=O)NCc1cccs1)C2=O (centres undefined)	25	·	–	·	·	–
Cc1cc(=O)[nH]c(N/N=C/c2ccc(OC(=O)c3cccnc3)cc2)n1	–	–	–	–	–	–
CC(=O)Nc1ccc(NC(=O)C(C)Oc2ccccc2F)cc1 (centres undefined)	24	–	–	–	–	–
Cc1ccc(S(=O)(=O)NC(=O)NCc2ccc(F)cc2)cc1	–	–	–	–	–	–
CC1(C(=O)NS(=O)(=O)c2ccc(Cl)cc2)CCN1C(=O)Cc1ccsc1 (centres undefined)	–	·	–	·	·	–
CC1Cc2ccccc2N1C(=O)C1CCCCN1S(=O)(=O)c1ccccc1 (centres undefined)	–	49.2	–	–	–	–
COCc1nnc(NC(C)=O)s1	–	–	–	–	–	–
Cc1cc(S(=O)(=O)N2CCN(c3ccccc3F)CC2)ccc1-n1cnnn1	–	–	18	–	–	–
Cn1c(=O)c(C(=O)Nc2ncccc2O)c(O)c2ccccc21	–	–	–	48	–	–
O=C(OCc1cc(=O)n2c(n1)sc1ccccc12)c1ccc(O)cc1	–	53	–	–	–	–
CC(C)(C)C1CCC(=NNC(=O)c2ccco2)CC1 (centres undefined)	–	–	–	–	–	–
Cc1c(Nc2cc(N3CCOCC3)c3nonc3c2[N+](=O)[O-])c(=O)n(-c2ccccc2)n1C	·	–	·	–	–	·
O=C(c1ccccc1)N1CCN(c2ccc([N+](=O)[O-])cc2-n2cccc2)CC1	–	–	–	–	–	–
CCOc1cc(S(=O)(=O)NCc2ccncc2)ccc1Cl	55	–	–	38	–	–
c1ccc(-c2nc3c(ccc4ccccc43)[nH]2)nc1	–	70.5	–	–	–	–
CCOc1ccc(N2CC(C(=O)Nc3nnc(Cc4ccccc4)s3)CC2=O)cc1 (centres undefined)	–	–	–	–	–	–
Nc1ccc(-c2nc3ccc(N)cc3[nH]2)cc1	–	–	–	–	–	–
CCOc1ccc(C(C(=O)NCC2CCCO2)N(C(=O)c2snc(C(N)=O)c2N)c2ccccc2F)cc1 (centres undefined)	39.6	–	–	–	–	–
O=C(N/C(=C\c1cccc([N+](=O)[O-])c1)C(=O)N1CCOCC1)c1cccc(Br)c1	–	–	–	–	–	–
Cc1cc(/C=N/n2cnnc2)c(C)n1-c1ccc(Cl)cc1	–	–	–	–	–	–
O=C1c2ccccc2[C@@H]2C[C@@H](O)[C@H](Nc3cccc4ccccc34)CCN12	–	42	–	–	–	–
CNc1nc(-c2ccccc2)c2sccc2n1	–	·	–	·	·	–
C=CCCN([C@H](CO)Cc1ccccc1)S(=O)(=O)c1ccccc1Br	–	46	–	–	–	–
Cc1cc(C)n(CC(=O)NNC(=O)COc2ccc(Br)cc2F)n1	–	–	–	–	–	–
SMILES	CHO-K1 Ca antag	OX1R antag-1	CHO-K1 Ca ag	CHO parental Ca	OX1R antag-2	CHO-K1 Ca PAM
CCC(C)Sc1cc(-c2nc3ccc(C)cn3c2NCc2ccccc2)ccc1OC (centres undefined)	25!	–	–	97	73	–
COc1ccc(CCNC(=O)c2ccc(CS(=O)(=O)c3ccc(Cl)cc3)o2)cc1OC	–	–	16.8	–	–	–
O=C(NCCCNC(=O)c1ccccc1F)c1ccco1	–	–	–	–	–	–
CCN(C[C@H]1N[C@@](Cc2ccccc2)(C(=O)OC)[C@H]2C(=O)N(Cc3ccccc3)C(=O)[C@@H]12)C(=O)Nc1ccc(C(F)(F)F)cc1	31	37	–	–	–	–
CCCN(C(=O)COC(=O)c1nc2nc(C)cc(C)n2n1)C1CCS(=O)(=O)C1 (centres undefined)	–	–	–	–	–	–
Cc1ccc(O)c(N=CC2=C(O)c3ccccc3C2=O)c1	–	–	–	–	–	–
C=CCOc1ccc(/C=N/NC(=O)c2cc3c(OC)cc(OC)cc3[nH]2)cc1	–	48.2	–	–	–	–
Cc1ccc(Oc2ccc(OCC(=O)Nc3ccncc3)cc2)cc1	–	–	–	58	50	–
CCN(CC)S(=O)(=O)c1cc(NC(=O)Cc2ccc(S(=O)(=O)N3CCOCC3)s2)ccc1Cl	–	·	–	·	·	–
Nc1nc(-c2ccc([N+](=O)[O-])cc2)cc(=O)[nH]1	–	·	–	·	·	–
O=C1C(=O)N(CCN2CCOCC2)C(c2ccccn2)/C1=C(/O)c1ccc(F)cc1 (centres undefined)	–	43	–	–	–	–
C=CCNC(=O)C1COc2ccccc2O1 (centres undefined)	–	–	–	–	–	–
O=c1cnnc(SCc2ccc([N+](=O)[O-])cc2)[nH]1	–	–	–	–	–	–
Cc1ccc(NC(=O)c2cc(-c3cc(C)c(C)cc3O)n[nH]2)cc1C	–	–	–	–	–	–
O=C(Nc1ccc2ncccc2c1)Nc1ccc2ncccc2c1	–	76	–	–	–	–
O=C(Nc1cccc2cccnc12)c1ccccc1Cl	–	–	–	–	–	–
COc1cc(C(=O)NCC(=O)OCCN2C(=O)c3ccccc3C2=O)cc(OC)c1OC	–	–	–	–	–	–
O=[N+]([O-])c1ccc(N2CCc3ccccc3C2)cc1	–	52	–	–	–	–
CCN(CC)S(=O)(=O)c1ccc(O)c(NC(=O)c2cc(-c3cc(OC)c(OC)c(OC)c3)nc3ccccc23)c1	–	68	–	–	–	–
CCCCCCCCCCOC(=O)Cn1c(COc2ccccc2OC)[n+](C)c2ccccc21	28.9	–	17.4	83.8	76.8	–
O=C(CNC(=O)c1cccs1)N=Nc1c(O)[nH]c2ccc([N+](=O)[O-])cc12	–	40.8	–	–	–	–
CCOC(=O)C1CCN(c2ccc([N+](=O)[O-])cc2S(=O)(=O)N2CCOCC2)CC1	–	–	–	–	–	–
COC(=O)C1=C(C)N(Cc2ccccc2)C(=NCCCCO)N[C@H]1CCc1ccccc1	–	–	–	–	–	–
O=C(O)c1ccc(Cl)c(S(=O)(=O)Nc2ccc3cn[nH]c3c2)c1	–	–	–	–	–	–
Oc1ccccc1-c1n[nH]c(-c2ccccc2O)n1	–	·	17	·	·	–
